A selection: hits, their analogues and other compounds. The true share with any hit is near 4.3%.
TAAR1 antagonist: antagonists of human TAAR1. AID 624466. inhibition, % at 3 µM. 1.5% of 360,000 active. CHO RD-HGA16 TAAR1, Fluo-8 calcium fluorescence, antagonist;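 active means inhibition above a per-plate cutoff, the mean inhibition of test compounds on that plate plus 3 SD, cut at about 49% in these data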
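System: CHO RD-HGA16 cells bearing hTAAR1. Reagent: EC80 β-phenethylamine stimulus. Schedule: seeding 17-24 h prior, 75-min 37 °C, 30-min RT dye loading. Signal: Fluo-8 intracellular calcium dye fluorescence, real-time kinetic reads. Read-out: % inhibition from peak post-agonist over basal fluorescence ratio. Benchmarks: vehicle wells and EC80 agonist wells. Replicates: n of 1.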
GalR3 antagonist: antagonists of human GalR3; HEK293 GalR3-CNG cAMP membrane potential fluorescence; galR3 body fused to GalR1 C-terminus; inhibition, % at 3 µM; 0.44% of 360,000 active;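 active means inhibition above the screen-wide average plus 3 SD, cut at about 13% in these data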;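 further: forskolin and galanin both at EC90 stimulate the cells; cAMP rise reported by CNG channel membrane potential dye signal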
Target sequence (O60755 1-299 limits assumed): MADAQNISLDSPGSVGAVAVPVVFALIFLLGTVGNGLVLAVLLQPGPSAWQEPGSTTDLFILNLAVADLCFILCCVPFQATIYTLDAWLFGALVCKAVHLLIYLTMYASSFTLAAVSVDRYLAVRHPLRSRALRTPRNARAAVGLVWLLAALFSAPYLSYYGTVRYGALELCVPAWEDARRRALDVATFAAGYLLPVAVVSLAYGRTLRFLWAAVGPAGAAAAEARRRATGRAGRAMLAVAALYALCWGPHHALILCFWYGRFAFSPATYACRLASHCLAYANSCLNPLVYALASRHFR
TAAR1 ag: agonists of human TAAR1. AID 624467. 0.99% of 360,000 active. CHO RD-HGA16 TAAR1, Fluo-8 calcium fluorescence; vehicle wells 0%, saturating PEA agonist 100%. activation, % at 3 µM;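 active means activation above the mean activation of all test compounds in the run plus 3 SD, cut at about 38% in these data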
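Assay system: CHO-derived RD-HGA16 cells with stable Gα16 and human TAAR1; timing: 17-24 h seeding, 75 min 37 °C dye, 30 min RT; read-out: % activation from peak over basal fluorescence ratio, DMSO-to-PEA scaled; measured by: kinetic Fluo-8 calcium fluorescence; benchmarks: low control DMSO, high control PEA (EC100); doses: 3 µM single concentration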
OX1R antag-1: human HCRTR1 antagonism | O43613 | CHO/OX1R cells, Fluo-8 calcium fluorescence, orexin A | inhibition, % at 5 µM | 0.43% of 330,000 active | AID 434989;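 active means inhibition above its plate's threshold, mean inhibition of all tested compounds on the plate plus 3 SD, cut at about 37% in these data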
CHO parental Ca: counter-screen: ATP calcium response change in parental CHO cells; parental CHO-K1, ATP-induced calcium, Fluo-8 fluorescence; inhibition, % at 5.6 µM; 0.63% of 330,000 active;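 active means inhibition above that plate's mean sample inhibition plus 3 SD, cut at about 26% in these data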
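material = parental CHO cells | also added = ATP as calcium-mobilizing challenge | dosing = single point at 5.6 µM | detection = intracellular calcium via Fluo-8 no-wash fluorescent dye | read-out = % inhibition | benchmarks = low control ATP plus DMSO, high control DMSO only | repeats = one well per compound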
OX1R antag-2: blocks the human orexin 1 receptor; O43613; OX1R-expressing cells, FRET antagonist read-out; inhibition, % at 6.6 µM; 1.8% of 330,000 active; in the data active means inhibition mostly above about 38%, no sharp cut-off; inactive means mostly below about 40%
Hits are given with their value; - = inactive; . = no result shown.

SMILES	TAAR1 antagonist	GalR3 antagonist	TAAR1 ag	OX1R antag-1	CHO parental Ca	OX1R antag-2
CC1=C(C)/C(=N\OS(=O)(=O)c2ccccc2)C=CC1=O	.	.	.	74	65	150
O=C(N/N=C/c1cccc(OC(=O)c2cccc(Br)c2)c1)c1cccnc1	58	-	-	.	.	.
O=C(COC(=O)c1ccccc1[N+](=O)[O-])c1ccc(C2CCCCC2)cc1	-	-	-	-	47	-
O=C(c1cc(-c2cccs2)nc2ccccc12)N1CCN(CCO)CC1	-	-	-	.	.	.
Cc1ccc2c(CSc3nnc(C4CC4)n3N)cc(=O)oc2c1	-	-	-	-	-	-
CCOC(=O)c1sc2nc(CSc3ccccc3)nc(N3CCCN(C)CC3)c2c1C	-	-	38	-	-	-
Nc1ccccc1N=c1ssnc1Cl	-	-	-	.	.	.
Cc1ccc(OCC(=O)NNC(=S)NC(=O)c2cccs2)c(C)c1	-	-	-	.	.	.
CCOc1ccc(-c2nc(-c3cccs3)c(CC(=O)O)s2)cc1OC	-	-	-	-	-	38
Cc1ccc([C@@H]2CC=C(C(=O)O)[C@H](c3ccc(Br)cc3)N2S(=O)(=O)c2ccccc2C)cc1	-	-	-	-	-	39
CCn1c(=O)c(C(=O)NNC(=O)c2ccccc2Br)c(O)c2ccccc21	-	-	46	-	-	-
Oc1ccc(C(c2nnnn2C2CCCC2)N2CCc3ccccc3C2)cc1 (stereo not drawn)	84	-	82	-	-	-
Cc1ccc(-n2nc3c(=O)n(CCCC(=O)NCc4ccco4)nc(C)c3c2C)cc1	-	-	-	-	-	-
Cc1ccccc1NS(=O)(=O)c1cc(C(=O)NCc2ccco2)ccc1C	-	-	-	-	-	-
O=NN(CCc1ccncc1)c1ccc(OCc2ccccc2)cc1	-	-	-	38.3	62.0	-
C=CCc1ccccc1OCC(=O)NNC(=S)NCc1ccccc1	-	-	-	-	-	-
COc1ccc(S(=O)(=O)Nc2cc(Sc3ncn[nH]3)c(O)c3ccccc23)cc1	-	-	43	.	.	.
CCCC(=O)Nc1nc2c(C)c(Cl)ccc2s1	-	-	-	-	-	-
CCCCc1[nH]c(=O)c(C#N)c2c1CSC(C)(C)C2	-	-	-	-	56.2	-
O=C(NCc1ccco1)C1CCN(C(=O)c2ccc(Cl)cc2)CC1	-	-	-	-	-	-
Cc1nc2ccccc2n1C(C)c1nc2ccccc2n1CC(=O)c1ccc(OC(F)(F)F)cc1 (stereo not drawn)	-	-	-	.	.	.
CCCN1C(=O)c2[nH]nc(-c3ccccc3)c2C1c1ccc(C)cc1 (stereo not drawn)	-	-	-	.	.	.
COC(=O)c1c(C)nc2nonc2c1N	-	-	-	-	-	65.0
Cc1cc(Cl)ccc1N=c1ssnc1Cl	-	-	42	-	-	-
COc1ccc(CCNC(=O)c2ccccc2C(=O)NCCc2ccc(OC)c(OC)c2)cc1OC	-	-	-	-	-	50
SMILES	TAAR1 antagonist	GalR3 antagonist	TAAR1 ag	OX1R antag-1	CHO parental Ca	OX1R antag-2
Cc1ccccc1CN(C)C(=O)COC(=O)c1ccc2[nH]c(C)c(C)c2c1	-	-	-	-	-	52.9
Cc1ccc(N(C(=O)c2csnn2)C(C(=O)NCc2ccccc2)c2cccnc2)cc1 (stereo not drawn)	-	-	-	-	-	-
O=C(CSc1nnc(-c2ccccc2Cl)n1Cc1ccco1)Nc1ccc2c(c1)OCCO2	-	-	-	-	-	71.2
CC(=O)c1c(C)[nH]c(C(=O)OCC(=O)Nc2ccc(Cl)cc2[N+](=O)[O-])c1C	-	71	-	-	-	-
CC(=O)c1nnn(-c2cccc(C#N)c2)c1C	-	-	-	-	-	-
CCc1noc(C)c1C(=O)Nc1nc(-c2ccc(OC)c(OC)c2)cs1	-	-	-	-	-	61.0
Cc1ccccc1-n1c2nc(=O)n(C)c(=O)c-2cc2ccccc21	-	-	-	-	-	65
CN(Cc1ccco1)S(=O)(=O)c1nnc(NC(=O)c2ccccc2Cl)s1	-	-	-	-	-	-
COc1ccc(CCNC(=O)Cc2ccc(OCc3ccccc3)c(OC)c2[N+](=O)[O-])cc1OCc1ccccc1	-	-	-	-	46	-
